Reference: the array DNA melting data of Ke et al. (doi:10.1101/2024.01.08.574731)

What was measured:
[1] = folding enthalpy; higher = less favourable; fluorescence melt of hairpins on a sequencing array, two-state fit; settings: sodium 0.088 M
Summary of the method: (§1)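 Bootstrapped two-state fits yielded melting temperature and folding enthalpy for library hairpins. Cy3 fluorescence, with annealed Cy3 and quencher oligos, was imaged on a sequenced MiSeq flow cell in 50 mM Na-HEPES pH 8.0, 25 mM NaCl in 2.5 °C steps up to 60 °C, and normalised to pre-quench Cy3 and to control constructs. Four replicates were combined by inverse variance, and fitted temperatures were raised by 9.35 °C to match UV melts.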

[2] = melting temperature; fluorescence melt of hairpins on a sequencing array, two-state fit, raised by 9.35 °C to match UV melts; settings: sodium 0.088 M
Summary of the method: as §1

CGACCCCGGAAACGGTCG (((..(((....))))))
folding enthalpy [1]: -21.3 kcal/mol | Tm [2]: 44.4 °C

GAATTGGGAAACCAATTC (((((((....)))))))
folding enthalpy [1]: -45 kcal/mol | Tm [2]: 54 °C

GAACGCACGAAAGTGTTC (((..(((....))))))
folding enthalpy [1]: -12.8 kcal/mol | Tm [2]: 34.1 °C

GACTCTGGAAACAGAGTC (((((((....)))))))
folding enthalpy [1]: -34.3 kcal/mol | Tm [2]: 63.9 °C

GCGGGCGCGAAAGCGCGC (((..(((....))))))
folding enthalpy [1]: -7.24 kcal/mol | Tm [2]: 63 °C

GCCAAGGGAAACCCTAGC ((.(.((....)).).))
folding enthalpy [1]: -17.6 kcal/mol | Tm [2]: 28.8 °C

GCTAGGCGAAAGCGAAGC (((..((....))..)))
folding enthalpy [1]: -15.8 kcal/mol | Tm [2]: 35.3 °C

GATCCTCGGCAGGATC ((((((....))))))
folding enthalpy [1]: -29.4 kcal/mol | Tm [2]: 49.7 °C

GTGCTCGAAAGAGAGCAC ((((((....)))..)))
folding enthalpy [1]: -34.2 kcal/mol | Tm [2]: 58.2 °C

GCTCACGAAAGTGCCAGC ((((((....)))..)))
folding enthalpy [1]: -13.1 kcal/mol | Tm [2]: 33.5 °C

GATCGAGGATCGATC ((((((...))))))
folding enthalpy [1]: -35.4 kcal/mol | Tm [2]: 59.6 °C

GTAGGCGGAAACGTCTAC ((((.((....)).))))
folding enthalpy [1]: -39.1 kcal/mol | Tm [2]: 53.1 °C

GATTCGGGAAACTGGATC (((.(.(....).).)))
folding enthalpy [1]: -24.2 kcal/mol | Tm [2]: 30.8 °C

GATCGGACGACCGATC ((((((....))))))
folding enthalpy [1]: -35.1 kcal/mol | Tm [2]: 57.3 °C

GGAGGTGCGAAAGCATCC (((..(((....))))))
folding enthalpy [1]: -11.6 kcal/mol | Tm [2]: 39.3 °C

GATCCAGCTCTGGATC ((((((....))))))
folding enthalpy [1]: -41.1 kcal/mol | Tm [2]: 54 °C

GTAACCGGAAACGGTTAC (((((((....)))))))
folding enthalpy [1]: -38.8 kcal/mol | Tm [2]: 65.8 °C

GCAGAACGAAAGTTATGC (((.(((....))).)))
folding enthalpy [1]: -39.3 kcal/mol | Tm [2]: 55.4 °C

GATCGTGTAGACGATC ((((((....))))))
folding enthalpy [1]: -39.8 kcal/mol | Tm [2]: 59.6 °C

GATCAGGCCACTGATC ((((((....))))))
folding enthalpy [1]: -36.4 kcal/mol | Tm [2]: 60.8 °C

GTACTGCGAAAGCATTAC (((.(((....))).)))
folding enthalpy [1]: -22.5 kcal/mol | Tm [2]: 41.7 °C

GATCGGGGAGCCGATC ((((((....))))))
folding enthalpy [1]: -35.1 kcal/mol | Tm [2]: 59.5 °C

CGCCCACGGAAACGTGCG (((..(((....))))))
folding enthalpy [1]: -12.3 kcal/mol | Tm [2]: 37.1 °C

GTTCGCGGAAACGCGAGC (.(((((....))))).)
folding enthalpy [1]: -15.7 kcal/mol | Tm [2]: 59.2 °C

CACTTGAAAAAGTG (((((....)))))
folding enthalpy [1]: -21.2 kcal/mol | Tm [2]: 43.6 °C

GGGAGATCGAAAGATCCC (((..(((....))))))
folding enthalpy [1]: -14.5 kcal/mol | Tm [2]: 49.8 °C

GATCTGATCCAGATC ((((((...))))))
folding enthalpy [1]: -35.2 kcal/mol | Tm [2]: 47.6 °C

GATAGGGGAAACCTTATC ((((.((....)).))))
folding enthalpy [1]: -25.5 kcal/mol | Tm [2]: 33.6 °C

GTGCTTCGAAAGAATCAC (((.(((....))).)))
folding enthalpy [1]: -35.5 kcal/mol | Tm [2]: 41.6 °C

GTGGACGAAAGTCCTCAC ((((((....)))..)))
folding enthalpy [1]: -9.72 kcal/mol | Tm [2]: 38 °C

GATCTTGCCAAAGATC ((((((....))))))
folding enthalpy [1]: -39 kcal/mol | Tm [2]: 55 °C

GCGACGCGAAAGCATAGC ((.(.((....)).).))
folding enthalpy [1]: -18.8 kcal/mol | Tm [2]: 62.7 °C

GCCCCCGAAAGGGAAGGC ((((((....)))..)))
folding enthalpy [1]: -27 kcal/mol | Tm [2]: 55.7 °C

GGCTGACCGAAAGGTGCC (((..(((....))))))
folding enthalpy [1]: -24.7 kcal/mol | Tm [2]: 52.4 °C

GGGTCAACGAAAGTTCCC (((..(((....))))))
folding enthalpy [1]: -18.8 kcal/mol | Tm [2]: 34.7 °C

GTATTCGGAAACGAACAC ((.((((....)))).))
folding enthalpy [1]: -25.9 kcal/mol | Tm [2]: 34.3 °C

GAGTCTGCGAAAGCACTC (((..(((....))))))
folding enthalpy [1]: -14.8 kcal/mol | Tm [2]: 30.4 °C

GGAGACGAAAGTCAGTCC ((((((....)))..)))
folding enthalpy [1]: -13.6 kcal/mol | Tm [2]: 31.6 °C

GGGGCCGAAAGGCAGCCC ((((((....)))..)))
folding enthalpy [1]: -14.6 kcal/mol | Tm [2]: 54 °C

GTAAAAGAAATTTTAC ((((((....))))))
folding enthalpy [1]: -13 kcal/mol | Tm [2]: 30.8 °C

GTTTCAACGAAAGTTAAC (((..(((....))))))
folding enthalpy [1]: -15.8 kcal/mol | Tm [2]: 35.5 °C

GACGAAGCGAAAGCTGTC (((..(((....))))))
folding enthalpy [1]: -16.7 kcal/mol | Tm [2]: 45.4 °C

GTCTCGAAAGAGAC (((((....)))))
folding enthalpy [1]: -24.8 kcal/mol | Tm [2]: 60.5 °C

GACTATGGAAACATAGCC (.(((((....))))).)
folding enthalpy [1]: -22.6 kcal/mol | Tm [2]: 35.7 °C

GATCCGGGTACGGATC ((((((....))))))
folding enthalpy [1]: -36 kcal/mol | Tm [2]: 67.9 °C

GAGAGGACGAAAGTCCTC (((..(((....))))))
folding enthalpy [1]: -8.73 kcal/mol | Tm [2]: 60.8 °C

GATCGGATAACCGATC ((((((....))))))
folding enthalpy [1]: -35.1 kcal/mol | Tm [2]: 56.2 °C

GAAAGCGAAAGCTACTTC ((((((....)))..)))
folding enthalpy [1]: -14.6 kcal/mol | Tm [2]: 35.9 °C

GCTTCGCGAAAGCACAGC (((..((....))..)))
folding enthalpy [1]: -15.3 kcal/mol | Tm [2]: 38.2 °C

GATCTATCGATAGATC ((((((....))))))
folding enthalpy [1]: -44.3 kcal/mol | Tm [2]: 48 °C

GGTGTGACGAAAGTCACC (((..(((....))))))
folding enthalpy [1]: -7.87 kcal/mol | Tm [2]: 43.6 °C

GTCCGACGAAAGTCTGAC (((.(((....))).)))
folding enthalpy [1]: -27.1 kcal/mol | Tm [2]: 49.1 °C

GCATCCGCGAAAGCGTGC (((..(((....))))))
folding enthalpy [1]: -10.9 kcal/mol | Tm [2]: 40.3 °C

GGGTTCGAAAGAAGTCCC ((((((....)))..)))
folding enthalpy [1]: -20.2 kcal/mol | Tm [2]: 32.7 °C

GAGAGAGAAATCTCTC ((((((....))))))
folding enthalpy [1]: -27.6 kcal/mol | Tm [2]: 45.8 °C

GCTAGGGGAAACCTTAGC ((((.((....)).))))
folding enthalpy [1]: -33.7 kcal/mol | Tm [2]: 44.5 °C

GTGGCGGGAAACCACCAC ((((.((....)).))))
folding enthalpy [1]: -35.4 kcal/mol | Tm [2]: 51.5 °C

GTACTGGCGAAAGCCTAC (((..(((....))))))
folding enthalpy [1]: -11 kcal/mol | Tm [2]: 26.3 °C

GCATTTGGAAACGAATGC (((((.(....).)))))
folding enthalpy [1]: -41.8 kcal/mol | Tm [2]: 49 °C

GTTCGGGGAAACTCGAAC (((((.(....).)))))
folding enthalpy [1]: -30.8 kcal/mol | Tm [2]: 51.3 °C

GATCTCCACGAGATC ((((((...))))))
folding enthalpy [1]: -42 kcal/mol | Tm [2]: 53.6 °C

GTATTTGCGAAAGCATAC (((..(((....))))))
folding enthalpy [1]: -9.06 kcal/mol | Tm [2]: 28.7 °C

GCGTTGCGAAAGCAAGGC ((.((((....)))).))
folding enthalpy [1]: -30.3 kcal/mol | Tm [2]: 68.5 °C

CGAAGCGGAAACGCGTCG (((.(((....))).)))
folding enthalpy [1]: -29.1 kcal/mol | Tm [2]: 55.1 °C

GCTCGGGGAAACCCGAAC (.(((((....))))).)
folding enthalpy [1]: -12.6 kcal/mol | Tm [2]: 45.9 °C

GCTACTGCGAAAGCAAGC (((..(((....))))))
folding enthalpy [1]: -11.4 kcal/mol | Tm [2]: 34.7 °C

GTGCGCGAAAGCGCTCAC ((((((....)))..)))
folding enthalpy [1]: -7.75 kcal/mol | Tm [2]: 40.4 °C

GGAACCGAAAGGTCGTCC ((((((....)))..)))
folding enthalpy [1]: -10.8 kcal/mol | Tm [2]: 31.4 °C

GGTCGGGGAAACCTGACC ((((.((....)).))))
folding enthalpy [1]: -37.5 kcal/mol | Tm [2]: 57.2 °C
